pIC50: −log10 of the molar value. Activity calls are given as the source filed them. No cut-off for these calls is given here.

Data on 13 compounds can be found in ChEMBL document CHEMBL4196176, “Structure-Based Design of MptpB Inhibitors That Reduce Multidrug-Resistant Mycobacterium tuberculosis Survival and Infection Burden in Vivo” (J Med Chem, 2018).

For data set [1], the system named is Cavia porcellus. Description: Half life in Dunkin Hartley guinea pig at 2.5 mg/kg, ip. It counts as ADME, organism-based. Particulars: in vivo.
Data set [2] deals with J774.A1. Description: Cytotoxicity against mouse J774A.1 cells assessed as reduction in cell viability at 50 to 150 uM after 24 hrs by MTT assay. It counts as cell-based. Particulars: j774.a1, 24 h. In a few lines: (§1)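 MTT viability assay in J774A.1 cells seeded at 6 × 10^3/well and adhered overnight. Inhibitor in DMSO or DMSO only added for 24 h. MTT (5 mg/mL in PBS) added for 4 h, formazan dissolved in DMSO with Sorensen's glycine buffer, absorbance read at 570 nm.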

In data set [3] the target is Dual specificity protein phosphatase 3 (Homo sapiens, UniProt P51452). Nature of the data set: Inhibition of human VHR using pNPP as substrate preincubated for 15 mins followed by substrate addition and measured after 15 mins. The procedure, abridged: (§2)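 His-tagged MptpA/MptpB expressed in E. coli BL21(DE3); VHR and hPTP1B purified as GST fusions with the tag cleaved. 0.5 μg protein in Tris/BisTris/acetate buffer (pH 7 MptpB, 6.5 MptpA, 6 hPTP1B, 5 VHR) with compound at 0–250 μM, 15 min at room temperature. pNPP added to 0.35 mM for 15 min, quenched with NaOH, read at 405 nm against a pNP curve. No-enzyme blanks.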
Sequence of Dual specificity protein phosphatase 3 (P51452 whole entry, the tested form may be a part): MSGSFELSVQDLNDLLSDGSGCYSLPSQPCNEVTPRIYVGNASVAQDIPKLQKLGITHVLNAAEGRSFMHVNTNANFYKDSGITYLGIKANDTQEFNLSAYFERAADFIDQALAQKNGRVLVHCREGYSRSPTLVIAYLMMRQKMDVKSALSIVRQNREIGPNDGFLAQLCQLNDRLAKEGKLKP

For data set [4], the system named is Cavia porcellus. Description: Cmax in Dunkin Hartley guinea pig at 5 mg/kg, po after 0.25 hrs post dose. It counts as ADME, organism-based. Further details: dose 5 mg/kg, route oral. The conditions noted are these: in vivo, BLD = below limit of detection.
Data set [5] relates to Cavia porcellus. Description: AUCinfinity in Dunkin Hartley guinea pig at 5 mg/kg, po. It counts as ADME, organism-based. Further details: dose 5 mg/kg, time infinity, route oral. The conditions noted are these: in vivo, BLD = below limit of detection.
The test system of data set [6] is Cavia porcellus. Description: Oral bioavailability in Dunkin Hartley guinea pig at 5 mg/kg. It counts as ADME, organism-based. The conditions noted are these: in vivo.
The subject of data set [7] is Cavia porcellus. Description: Cmax in Dunkin Hartley guinea pig at 2.5 mg/kg, ip after 0.5 hrs post dose. It counts as ADME, organism-based. Further details: dose 2.5 mg/kg, route intraperitoneal. Particulars: in vivo.
Data set [8] concerns Cavia porcellus. Nature of the data set: Half life in Dunkin Hartley guinea pig at 5 mg/kg, po. The conditions noted are these: in vivo, BLD = below limit of detection. It counts as ADME, organism-based.
In data set [9] the target is T1, Tyrosine-protein phosphatase non-receptor type 1 (Homo sapiens, UniProt P18031).
T1 sequence (P18031 whole entry): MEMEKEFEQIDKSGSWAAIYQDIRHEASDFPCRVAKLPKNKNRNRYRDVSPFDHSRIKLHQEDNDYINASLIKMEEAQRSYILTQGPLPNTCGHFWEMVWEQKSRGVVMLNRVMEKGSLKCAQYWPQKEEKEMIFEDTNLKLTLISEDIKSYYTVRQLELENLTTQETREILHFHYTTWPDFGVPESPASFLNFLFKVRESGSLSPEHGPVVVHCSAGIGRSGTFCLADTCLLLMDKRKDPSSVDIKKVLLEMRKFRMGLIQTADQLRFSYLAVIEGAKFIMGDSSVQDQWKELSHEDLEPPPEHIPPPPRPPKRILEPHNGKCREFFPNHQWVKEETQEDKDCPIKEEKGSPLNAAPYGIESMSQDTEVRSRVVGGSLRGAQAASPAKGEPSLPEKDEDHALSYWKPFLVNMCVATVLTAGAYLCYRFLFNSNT
Nature of the data set: Inhibition of human PTP1B using pNPP as substrate preincubated for 15 mins followed by substrate addition and measured after 15 mins.

Data set [10] has as its system Cavia porcellus. Nature of the data set: AUCinfinity in Dunkin Hartley guinea pig at 2.5 mg/kg, ip. The conditions noted are these: in vivo. It counts as ADME, organism-based. More on the design: dose 2.5 mg/kg, time infinity, route intraperitoneal.
The nature of data set [11]: Inhibition of Mycobacterium tuberculosis H37Rv His-tagged ptpA expressed in Escherichia coli BL21(DE3) using pNPP as substrate preincubated for 15 mins followed by substrate addition and measured after 15 mins. The procedure, abridged:
as §2

In data set [12] the target is T2, Phosphotyrosine protein phosphatase (Mycobacterium tuberculosis, UniProt A0A045ISB3).
T2 sequence (A0A045ISB3 whole entry): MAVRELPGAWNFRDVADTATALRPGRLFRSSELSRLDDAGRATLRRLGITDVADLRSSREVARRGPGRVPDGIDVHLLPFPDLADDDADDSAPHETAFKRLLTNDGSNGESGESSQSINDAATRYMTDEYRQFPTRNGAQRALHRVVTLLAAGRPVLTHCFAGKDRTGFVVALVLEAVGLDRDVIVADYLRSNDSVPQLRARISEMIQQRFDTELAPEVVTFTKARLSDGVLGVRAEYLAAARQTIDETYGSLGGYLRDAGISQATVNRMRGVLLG
Nature of the data set: Inhibition of Mycobacterium tuberculosis H37Rv His-tagged ptpB expressed in Escherichia coli BL21(DE3) using pNPP as substrate preincubated for 15 mins followed by substrate addition and measured after 15 mins.

Data set [13] has as its system J774.A1. Nature of the data set: Cytotoxicity against mouse J774A.1 cells assessed as reduction in cell viability at >100 uM after 24 hrs by MTT assay. It counts as cell-based. Particulars: j774.a1, 24 h. In a few lines:
as §1

For data set [14], the target named is T3, Phosphotyrosine protein phosphatase (Mycobacterium tuberculosis) (UniProt A0A045ISB3).
T3 sequence (whole entry): T2 sequence (A0A045ISB3 whole entry)
Description: Inhibition of Mycobacterium tuberculosis H37Rv ATCC 35837 ptpB infected in human THP1 cells assessed as reduction in intracellular bacterial burden at 10 to 80 uM after 72 hrs post infection relative to DMSO-treated control. It counts as cell-based. The procedure, abridged:
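PMA-differentiated THP1 cells (1 × 10^6/well, RPMI with 10% FBS and 4 mM L-glutamine) received inhibitor in DMSO, then thawed M. tuberculosis at MOI 1:1. Washed after 3 h; medium and inhibitor renewed at 24 h. At 72 h, lysed in 0.05% SDS; 10-fold dilutions plated in duplicate on 7H10, CFU counted after 3 weeks at 37 °C; triplicate experiments.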

Data set [15] can be described thus: Selectivity ratio of IC50 for human PTP1B to IC50 for Mycobacterium tuberculosis H37Rv His-tagged ptpB.
Data set [16] has as its system Cavia porcellus. Nature of the data set: Oral bioavailability in Dunkin Hartley guinea pig at 3.5 mg/kg. It counts as ADME, organism-based. The conditions noted are these: in vivo.
Data set [17] has as its system Cavia porcellus. Nature of the data set: Cmax in Dunkin Hartley guinea pig at 1.25 mg/kg, ip after 0.5 hrs post dose. Further details: dose 1.25 mg/kg, route intraperitoneal. The conditions noted are these: in vivo. It counts as ADME, organism-based.
For data set [18], the system named is Cavia porcellus. Nature of the data set: AUCinfinity in Dunkin Hartley guinea pig at 1.25 mg/kg, ip. It counts as ADME, organism-based. Further details: dose 1.25 mg/kg, time infinity, route intraperitoneal. The conditions noted are these: in vivo.
The test system of data set [19] is Cavia porcellus. Description: Cmax in Dunkin Hartley guinea pig at 3.5 mg/kg, po after 0.25 hrs post dose. It counts as ADME, organism-based. Further details: dose 3.5 mg/kg, route oral. The conditions noted are these: in vivo, BLD = below limit of detection.
Data set [20] relates to Cavia porcellus. Description: AUCinfinity in Dunkin Hartley guinea pig at 3.5 mg/kg, po. It counts as ADME, organism-based. Further details: dose 3.5 mg/kg, route oral, time infinity. Particulars: in vivo, BLD = below limit of detection.
The subject of data set [21] is Cavia porcellus. Nature of the data set: Half life in Dunkin Hartley guinea pig at 1.25 mg/kg, ip. It counts as ADME, organism-based. The conditions noted are these: in vivo.
Data set [22] has as its system Cavia porcellus. Nature of the data set: Half life in Dunkin Hartley guinea pig at 3.5 mg/kg, po. It counts as ADME, organism-based. Particulars: in vivo, BLD = below limit of detection.

With `O=C(O)c1noc(-c2ccccc2)c1-c1cccc(-c2cc(Cl)c(O)c(Cl)c2)c1`, the t1/2 in the data set with Cavia porcellus [1] was 0.7 h; with Cavia porcellus [8], “Bld”. The Activity entry in the data set with J774.A1 [2] was “Non-Toxic”. Moreover, the pIC50 in data set [3] was 4.98; in data set [9], 3.90; in data set [11] it was 4.47. The Cmax entry was “Bld” in the data set on Cavia porcellus [4] and 3714 ng/mL in the data set with Cavia porcellus [7]. Further, the AUC entry in the data set with Cavia porcellus [5] is “Bld”; with Cavia porcellus [10] it was 4968 ng·h/mL. The compound also returned a F in the data set with Cavia porcellus [6] below 4%.

Regarding `Cc1cc(-c2cccc(-c3c(C(=O)O)noc3-c3ccccc3)c2)cc(C)c1O`, the t1/2 with Cavia porcellus [1] is 1.4 h; in the data set with Cavia porcellus [8], “Bld”. Moreover, the pIC50 in data set [3] was 4.63; in data set [9] it was below 4.00; in data set [11], 4.44. Besides, the values for the Cmax result in the data set on Cavia porcellus [4] and with Cavia porcellus [7] were “Bld” and 197 ng/mL, respectively. In addition, the values for the AUC result in the data set with Cavia porcellus [5] and in the data set with Cavia porcellus [10] were “Bld” and 399 ng·h/mL, respectively. Also, in the data set with Cavia porcellus [6], the F is below 2.5%.

`O=C(O)c1cc(-c2ccccc2)on1` showed a pIC50 in [12] below 3.30.

Regarding `O=C(O)c1noc(-c2ccccc2)c1-c1cccc(-c2ccc(O)c(Cl)c2)c1`, the Activity entry is on record as “Non-Toxic” in the data set with J774.A1 [2] and above 23% in the data set on J774.A1 [13]. In addition, the pIC50 in data set [12] is 6.05; in [3] it was 4.73; in [9], 3.67; in [11], 4.63.

With `O=C(O)c1noc(-c2ccccc2)c1-c1cccc(-c2cc(Cl)c(O)c([N+](=O)[O-])c2)c1`, the Activity entry in the data set with J774.A1 [2] was “Non-Toxic”. The figures for the pIC50 in data set [3], in data set [9] and in [11] were 4.89, 3.50 and 4.52, respectively.

Take `COC(=O)c1c(O)cccc1OC/C=C/c1cccc(-c2cc(C(=O)O)no2)c1` [ISOXAZOLECARBOXYLIC ACID]: the pIC50 in data set [12] was 5.15. For the same compound, in data set [14], the inhibition result is “Active”.

As to `O=C(O)c1noc(-c2ccccc2)c1-c1cccc(-c2cccc(O)c2)c1`, the pIC50 in [3] was 4.23; in data set [9], below 4.00; in data set [11], 4.02.

As for `O=C(O)c1noc(-c2ccccc2)c1-c1ccccc1`, the pIC50 in data set [12] was 4.77; in [9], 4.00. For the same compound, the Ratio IC50 in data set [15] amounted to 5.9.

Consider `O=C(O)c1noc(-c2ccccc2)c1-c1cccc(O)c1`, for which the pIC50 in data set [12] is 4.07.

Consider `O=C(O)c1noc(-c2ccccc2)c1-c1cccc(-c2cc(Cl)cc(Cl)c2)c1`, for which the pIC50 in data set [3] is 4.91; in data set [9] it was 4.32; in data set [11], 5.19. In the data set with Cavia porcellus [16], this compound registered an F below 13%. Further, the Cmax in the data set on Cavia porcellus [17] was 746 ng/mL; in the data set with Cavia porcellus [19] it was “Bld”. Also, the AUC with Cavia porcellus [18] is 1742 ng·h/mL; in the data set on Cavia porcellus [20], “Bld”. Also, the t1/2 is 1.3 h in the data set with Cavia porcellus [21] and “Bld” with Cavia porcellus [22].

For the compound `O=C(O)c1noc(-c2ccccc2)c1-c1cccc(-c2ccc(O)cc2)c1`, the Activity entry with J774.A1 [2] was “Non-Toxic”. Also, the pIC50 in data set [12] is 5.55; in data set [3], 4.27; in data set [9], below 4.00; in [11] it was 4.13.

`COc1cccc(-c2c(C(=O)O)noc2-c2ccccc2)c1` gave a pIC50 in data set [12] of 4.42.

With `O=C(O)c1noc(-c2ccccc2)c1-c1cccc(-c2ccc(O)c(F)c2)c1`, the Activity entry in the data set with J774.A1 [2] is listed as “Non-Toxic”. For the same compound, the pIC50 is 5.82 in data set [12], 4.40 in data set [3], below 4.00 in data set [9] and 4.45 in [11].
